Results: ChEMBL document CHEMBL1144355, “Synthesis and antibacterial activity of the 4-quinolone-3-carboxylic acid derivatives having a trifluoromethyl group as a novel N-1 substituent” (2005)
≈ marks a conversion by molar mass, not a printed value.

Experiments:
Assay type in all cases: functional
Staphylococcus aureus = assay: In vitro antibacterial activity against Staphylococcus aureus Smith
How it was run: (§1)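 MIC (μg/mL) determined by agar dilution on Mueller–Hinton agar. Plates were incubated at 35 °C for 18 h. MIC was taken as the lowest agent concentration that prevented visible growth.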

Escherichia coli = assay: In vitro antibacterial activity against Escherichia coli NIHJ JC-2; how it was run: as §1
Pseudomonas aeruginosa = assay: In vitro antibacterial activity against Pseudomonas aeruginosa IID1210; how it was run: as §1
Streptococcus pneumoniae = assay: In vitro antibacterial activity against Streptococcus pneumoniae type III; how it was run: as §1

SMILES | MIC (Staphylococcus aureus) [µg/mL] | MIC (Escherichia coli) [µg/mL] | MIC (Pseudomonas aeruginosa) [µg/mL] | MIC (Streptococcus pneumoniae) [µg/mL]
CN1CCN(c2cc3c(cc2F)c(=O)c(C(=O)O)cn3-c2ccc(F)cc2F)CC1 | 0.1 (≈ 0.24 µM) | 0.1 (≈ 0.24 µM) | 3.13 (≈ 7.5 µM) | 0.39 (≈ 0.934 µM)
CN1CCN(c2cc3c(cc2F)c(=O)c(C(=O)O)cn3C)CC1 | 0.39 (≈ 1.22 µM) | 0.05 (≈ 0.157 µM) | 1.56 (≈ 4.89 µM) | 6.25 (≈ 19.6 µM)
NC1CCN(c2cc3c(cc2F)c(=O)c(C(=O)O)cn3C(F)(F)F)C1 (stereo unspecified) | 1.56 (≈ 4.34 µM) | 0.39 (≈ 1.09 µM) | > 12.5 | 12.5 (≈ 34.8 µM)
CN1CCN(c2cc3c(cc2F)c(=O)c(C(=O)O)cn3CCF)CC1 | 0.2 (≈ 0.569 µM) | 0.0125 (≈ 0.0356 µM) | 1.56 (≈ 4.44 µM) | 1.56 (≈ 4.44 µM)
CN1CCN(c2cc3c(cc2F)c(=O)c(C(=O)O)cn3C(C)(C)C)CC1 | 0.2 (≈ 0.553 µM) | 0.025 (≈ 0.0692 µM) | 1.56 (≈ 4.32 µM) | 0.78 (≈ 2.16 µM)
CN1CCN(c2cc3c(cc2F)c(=O)c(C(=O)O)cn3C2CC2)CC1 | 0.1 (≈ 0.29 µM) | ≤ 0.0063 | 0.78 (≈ 2.26 µM) | 0.39 (≈ 1.13 µM)
CN1CCN(c2cc3c(cc2F)c(=O)c(C(=O)O)cn3C(F)(F)F)CC1.Cl | 0.78 | 0.05 | 6.25 | 3.13
CCn1cc(C(=O)O)c(=O)c2cc(F)c(N3CCNCC3)cc21 [NORFLOXACIN] | 0.39 (≈ 1.22 µM) | 0.05 (≈ 0.157 µM) | 1.56 (≈ 4.89 µM) | 3.13 (≈ 9.8 µM)
CCn1cc(C(=O)O)c(=O)c2cc(F)c(N3CCN(C)CC3)cc21 [PEFLOXACIN] | 0.2 (≈ 0.6 µM) | 0.025 (≈ 0.075 µM) | 1.56 (≈ 4.68 µM) | 3.13 (≈ 9.39 µM)
